Measurements pooled from the literature.
Protocols differ between the studies behind these lines.
Target: Mitogen-activated protein kinase kinase kinase 3 (MAP3K3, Homo sapiens, UniProt Q99759)
One construct used (Q99759 1-626): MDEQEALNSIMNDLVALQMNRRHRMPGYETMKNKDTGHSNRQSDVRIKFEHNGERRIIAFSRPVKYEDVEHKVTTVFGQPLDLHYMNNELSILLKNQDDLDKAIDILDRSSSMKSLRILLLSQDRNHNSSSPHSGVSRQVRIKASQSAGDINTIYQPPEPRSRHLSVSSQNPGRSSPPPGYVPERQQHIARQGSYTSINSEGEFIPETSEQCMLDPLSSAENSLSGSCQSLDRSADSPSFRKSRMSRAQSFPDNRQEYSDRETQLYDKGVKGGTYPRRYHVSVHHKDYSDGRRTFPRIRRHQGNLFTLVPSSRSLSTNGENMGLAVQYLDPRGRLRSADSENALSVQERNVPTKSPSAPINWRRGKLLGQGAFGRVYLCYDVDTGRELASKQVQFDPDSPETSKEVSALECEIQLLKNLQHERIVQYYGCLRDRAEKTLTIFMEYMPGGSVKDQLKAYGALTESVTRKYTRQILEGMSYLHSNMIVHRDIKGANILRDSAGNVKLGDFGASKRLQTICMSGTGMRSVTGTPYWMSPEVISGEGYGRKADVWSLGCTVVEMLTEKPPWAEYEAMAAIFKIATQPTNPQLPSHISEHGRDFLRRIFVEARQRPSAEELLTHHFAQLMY

| SMILES | test | conditions | remaining binding |
| --- | --- | --- | --- |
| CS(=O)(=O)NCC[C@H](NC(=O)c1cncc2c1cnn2-c1ccc(F)cc1)c1ccnc(S(C)(=O)=O)c1 | cell-free assay, competition with immobilised ligand | 1 µM | 100% |
| COc1ncc2cc3ccccc3nc2c1C#N | cell-free assay, competition with immobilised ligand | 5 µM | 95% |
| CN(c1nccc(-c2cnn3ncccc23)n1)C1CC1 | binding | 1 µM | 100% |
| O=C(O)[C@H]1[C@H](Cn2nnc3ccccc3c2=O)CC[C@@H]1C(=O)c1ccc(OCCC2CCOCC2)cc1 | cell-free assay, competition with immobilised ligand | 1 µM | 100% |
| O=C(NCCCN1CCOCC1)c1ccc(Nc2nccc(-c3cc4ccccc4s3)n2)cc1 | binding, competition with immobilised ligand | 1 µM | 65% |
| CNC(=O)[C@@H]1CC[C@@H](n2c(-c3ccc4cnccc4c3)nc3ccc(C(=O)NCc4cccc(C(N)=O)c4)cc32)C1 | binding, competition with immobilised ligand | 1 µM | 100% |
| C[C@@H]1CN(c2cc(-c3nn(C)c4ccc(OC5(C)CC5)cc34)ncn2)C[C@H](C)O1 | cell-free assay, competition with immobilised ligand | 1 µM | 90% |
| CN(C)c1ncc(F)c(-c2cnn3ncccc23)n1 | binding | 1 µM | 90% |
| CC(=O)Nc1c(C(C)=O)c(=O)n(C)c2nc(-c3ccc(Cl)cc3Cl)c(-c3ccc(Cl)cc3)cc12 | cell-free assay, competition with immobilised ligand | 1 µM | 100% |
| O=C(Nc1c[nH]nc1C(=O)NC1CCNCC1)c1cc(F)cc(F)c1 | binding, competition with immobilised ligand | 1 µM | 89% |
| Nc1c(C(=O)NCc2ccc(C(=O)NCCCC3CCCCC3)cc2)cnn1-c1ccccc1 | cell-free assay, competition with immobilised ligand | 0.1 µM | 100% |
| O=C(c1ccc(Nc2nccc(-c3cc4ccccc4s3)n2)cc1)N1CCC(N2CCCC2)CC1 | binding, competition with immobilised ligand | 1 µM | 61% |
| N[C@H]1CCN(c2nccc(-c3cnn4ncccc34)n2)C1 | binding | 1 µM | 100% |
| O=C(Nc1cccnn1)N1CC(C/C=C/c2cncc(Oc3ccc(C(F)(F)F)cn3)n2)C1 | cell-free assay, competition with immobilised ligand | 1 µM | 79% |
| CN(C)c1nccc(-c2cnn3ncccc23)n1 | binding | 1 µM | 100% |
| Cc1cc(NC(=O)c2cccc(S(F)(F)(F)(F)F)c2)cc(-n2ccn3nc(-c4cccnc4)cc23)c1 | cell-free assay, competition with immobilised ligand | 1 µM | 87.9% |
| CN(C)c1nccc(-c2cnc3ncccn23)n1 | binding | 1 µM | 44% |
| COc1cnc(Nc2cccc(S(N)(=O)=O)c2)nc1N1CCN(c2ccccc2)CC1 | binding, competition with immobilised ligand | 1 µM | 82% |
| C[C@@H]1CCN(c2nccc(-c3cnn4ncccc34)n2)C1 | binding | 1 µM | 80% |
| O=C(c1ccc(Nc2ncc(Cl)c(-c3cc4ccccc4s3)n2)cc1)N1CCC(N2CCCC2)CC1 | binding, competition with immobilised ligand | 1 µM | 34% |
| CC1CCCN1c1nccc(-c2cnn3ncccc23)n1 (stereo not shown) | binding | 1 µM | 97% |
| CCN1CCN(Cc2ccc(C(=O)Nc3ccc(C)c(Oc4ccc5c(c4)CC(=O)N5)c3)cc2C(F)(F)F)CC1 | binding, competition with immobilised ligand | 1 µM | 100% |
